Numbered stars: 1 amine (or outer) side, 2 acyl side, 3 side chain; on linkers, the order of the positions; unused ones are H or OH. Bridge positions count the residues as written; N and C are the ends. Square brackets hold non-standard residues; d marks the D form. Peptide text beside a SMILES is read from it. X3 = CC(C)(C)[C@H]1CC[C@@H](C(=O)[*:2])N1[*:1]; X1 = CC(C)(C)C1CC[C@@H](C(=O)[*:2])N1[*:1]; Mpa = O=C(O)CCS
Assays:
Rattus norvegicus [1] = organism: Rattus norvegicus; test: Compound was evaluated for the pressor activity in rat; assay type: functional
Summary of the method: (§1)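 Male rats (220-260 g) under urethane, pretreated with phenoxybenzamine in two doses. Femoral vein cannulated for dosing and carotid artery for blood pressure. After about 30 min stabilization, i.v. bolus doses of standard or analogue given in random order. Standard curve spanned 2 × 10-5 - 2 × 10-4 mg/kg. Activity set against the standard, 3-4 animals per analogue.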

Rattus norvegicus [2] = organism: Rattus norvegicus; test: In Vitro evaluation for the uterotonic activity in rat in the presence of 1 mM of Magnesium; assay type: functional
Summary of the method: (§2)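 Isolated uterus from rats estrogenized 24-48 h beforehand, in Munsick solution without magnesium or with 1 mM Mg2+, oxytocin as standard. Single doses given in random order with bath changed after each response and at least 5 min between doses; cumulative doubling doses given at 1-min intervals. IU/mg from threshold doses against standard, EC50 from the curves. Uteri from 3-5 rats.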

Rattus norvegicus [3] = organism: Rattus norvegicus; test: In Vitro evaluation for the uterotonic activity in rat in the absence of Magnesium; assay type: functional; summary of the method: as §2
Rattus norvegicus [4] = organism: Rattus norvegicus; test: Effective concentration in rat in the presence of 1 mM of Magnesium; assay type: functional, organism-based
Summary of the method: (§3)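 Isolated uterus from estrogen-primed rats (24-48 h) in Munsick solution, either without magnesium or with 1 mM Mg2+. Antagonist added 1 min before a standard oxytocin dose. EC50 is the concentration that cuts the response to a 2x agonist dose down to that of dose x; pA2 is its negative log. Uteri from 3-5 rats.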

Rattus norvegicus [5] = organism: Rattus norvegicus; test: Effective concentration in rat in the absence of Magnesium; assay type: functional, organism-based; summary of the method: as §3
Oxytocin receptor = molecular target: T1, Oxytocin receptor (Rattus norvegicus, UniProt P70536); test: Binding affinity against oxytocin receptor
T1 sequence (P70536 whole entry): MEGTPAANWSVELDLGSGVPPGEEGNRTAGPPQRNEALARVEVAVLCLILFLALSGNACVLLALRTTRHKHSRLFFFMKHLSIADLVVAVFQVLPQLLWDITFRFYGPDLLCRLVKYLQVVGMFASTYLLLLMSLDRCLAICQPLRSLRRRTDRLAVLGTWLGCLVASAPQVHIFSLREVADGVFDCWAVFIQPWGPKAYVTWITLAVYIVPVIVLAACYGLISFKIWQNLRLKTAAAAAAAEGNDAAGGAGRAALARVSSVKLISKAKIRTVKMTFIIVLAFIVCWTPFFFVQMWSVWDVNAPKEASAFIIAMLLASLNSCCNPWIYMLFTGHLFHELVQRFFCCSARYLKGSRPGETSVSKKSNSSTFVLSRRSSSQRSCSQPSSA
Summary of the method: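 Crude rat uterine membrane fraction incubated with [3H]oxytocin (2 nM) plus peptide at 0.1-10000 nM, 30 min at 35 °C. Buffer was 50 mM HEPES pH 7.6 with 10 mM MnCl2 and 1 mg/mL bovine serum albumin. Bound and free separated by rapid filtration.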

Rattus norvegicus [6] = organism: Rattus norvegicus; test: Compound was evaluated for the pressor activity; assay type: functional; summary of the method: as §1

| Structure (SMILES) | Activity (Rattus norvegicus [1]) [IU/mg] | Activity (Rattus norvegicus [2]) [IU mg-1] | Activity (Rattus norvegicus [3]) [IU mg-1] | EC50 (Rattus norvegicus [4]) [µM] | EC50 (Rattus norvegicus [5]) [µM] | Ki (Oxytocin receptor) [µM] | Activity (Rattus norvegicus [6]) [IU/mg] |
| --- | --- | --- | --- | --- | --- | --- | --- |
| CC[C@H](C)[C@@H]1NC(=O)[C@H](Cc2ccc(O)cc2)NC(=O)CCSSC[C@@H](C(=O)N2C(C(C)(C)C)CC[C@H]2C(=O)N[C@@H](CC(C)C)C(=O)NCC(N)=O)NC(=O)[C@H](CC(N)=O)NC(=O)[C@H](CCC(N)=O)NC1=O (stereo partly specified) ([Mpa]YIQNC[X1]LG-NH2; disulfide 1-6) | 0 | 3 | 6.1 | 0.075 | 0.05 | 0.24 | – |
| CC[C@H](C)[C@@H]1NC(=O)[C@H](Cc2ccc(O)cc2)NC(=O)CCSSC[C@@H](C(=O)N2CCC[C@H]2C(=O)N[C@@H](CC(C)C)C(=O)NCC(N)=O)NC(=O)[C@H](CC(N)=O)NC(=O)[C@H](CCC(N)=O)NC1=O [DEMOXYTOCIN] | – | 760 | 837 | – | – | 0.0032 | 1.5 |
| CC[C@H](C)[C@@H]1NC(=O)[C@H](Cc2ccc(O)cc2)NC(=O)[C@@H](N)CSSC[C@@H](C(=O)N2CCC[C@H]2C(=O)N[C@@H](CC(C)C)C(=O)NCC(N)=O)NC(=O)[C@H](CC(N)=O)NC(=O)[C@H](CCC(N)=O)NC1=O [OXYTOCIN] | 5 | 450 | 450 | 0.0005 | 0.0006 | – | – |
| CC[C@H](C)[C@@H]1NC(=O)[C@H](Cc2ccc(O)cc2)NC(=O)[C@@H](N)CSSC[C@@H](C(=O)N2[C@H](C(=O)N[C@@H](CC(C)C)C(=O)NCC(N)=O)CC[C@@H]2C(C)(C)C)NC(=O)[C@H](CC(N)=O)NC(=O)[C@H](CCC(N)=O)NC1=O (H-CYIQNC[X3]LG-NH2; disulfide 1-6) [listing 1 of 2 here] | 0 | 0.5 | 1.8 | – | – | – | – |
| CC[C@H](C)[C@@H]1NC(=O)[C@H](Cc2ccc(O)cc2)NC(=O)[C@@H](N)CSSC[C@@H](C(=O)N2[C@H](C(=O)N[C@@H](CC(C)C)C(=O)NCC(N)=O)CC[C@@H]2C(C)(C)C)NC(=O)[C@H](CC(N)=O)NC(=O)[C@H](CCC(N)=O)NC1=O (H-CYIQNC[X3]LG-NH2; disulfide 1-6) [listing 2 of 2 here] | – | – | – | 0.45 | 0.15 | 1.43 | – |
